Bioassay records from PubChem BioAssay.
hERG rescue = compounds protecting human hERG from proarrhythmic drug block; CHO-hERG, FluxOR thallium flux, dofetilide IC70 present; activation (rescue from dofetilide block), less the hit threshold, % at 10 µM; actives 0.51% (n = 310,000); AID 1511;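 active = activation above the mean of controls blocked by dofetilide plus 5 SD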;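 note: thallium influx through hERG after potassium depolarization seen as dye fluorescence rise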
AI-2 QS modul = modulators of Vibrio harveyi AI-2 quorum sensing system. Vibrio harveyi JMH597 AI-2 luminescence/OD600 ratio, 9 h; active compounds read low; strain lacks LuxN and CqsS sensors; 0 = neutral-control median. activity change, % at 7.5 µM. actives 0.4% (n = 300,000). AID 2094; in the data active = activity change below about -75%, passing the limit was not always enough; inconclusive = no clear call, values can overlap the other calls;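 note: luminescence divided by OD600 gain over 9 h not by final OD600 alone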
KCNQ1 act = potentiates or activates the human KCNQ1 potassium channel | CHO-K1 KCNQ1, thallium flux FluxOR fluorescence; active compounds read high | AID 2648 | B-score at 10 µM | actives 0.35% (n = 310,000) | P51787;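 active = fluorescence ratio B-score, a plate-corrected score, at least three library SD, with initial intensity B-score within 5 SD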
Target sequence (P51787 whole entry, looked up): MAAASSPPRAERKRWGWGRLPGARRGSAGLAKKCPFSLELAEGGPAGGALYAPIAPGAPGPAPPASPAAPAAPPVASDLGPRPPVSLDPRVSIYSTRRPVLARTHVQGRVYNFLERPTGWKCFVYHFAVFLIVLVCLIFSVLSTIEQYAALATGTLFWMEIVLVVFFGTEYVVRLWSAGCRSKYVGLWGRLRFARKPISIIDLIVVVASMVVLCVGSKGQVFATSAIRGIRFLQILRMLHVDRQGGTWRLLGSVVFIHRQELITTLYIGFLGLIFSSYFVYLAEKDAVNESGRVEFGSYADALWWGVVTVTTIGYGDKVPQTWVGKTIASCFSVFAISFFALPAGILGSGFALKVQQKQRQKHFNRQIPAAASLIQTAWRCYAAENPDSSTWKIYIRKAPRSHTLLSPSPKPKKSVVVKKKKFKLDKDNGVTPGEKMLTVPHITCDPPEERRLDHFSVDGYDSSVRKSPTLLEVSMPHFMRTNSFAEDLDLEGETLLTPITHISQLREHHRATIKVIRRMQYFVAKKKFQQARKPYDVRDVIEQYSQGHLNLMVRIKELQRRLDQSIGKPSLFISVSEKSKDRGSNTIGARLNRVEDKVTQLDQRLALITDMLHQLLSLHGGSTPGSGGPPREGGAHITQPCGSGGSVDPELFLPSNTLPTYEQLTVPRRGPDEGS
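System: Stable KCNQ1 CHO-K1 line | Incubation: 90 min dye loading and 20 min compound exposure, both at room temperature | Measure: Ratio B score | Medium: Assay buffer for compound exposure, DMSO matched across wells | Compound dosing: Single-concentration screen | Probe or stimulus: K+/Tl+ depolarizing stimulus | Measured by: Kinetic FluxOR fluorescence, 10 s baseline plus 110 s post-stimulus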
KCNQ1 inh = human KCNQ1 channel inhibition | CHO-K1 KCNQ1, FluxOR thallium flux fluorescence; active compounds read high | P51787 | B-score at 10 µM | actives 1.3% (n = 310,000);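 active = compounds whose thallium flux B-score, printed positive for inhibition, exceeds three library SD while starting fluorescence stays within three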;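 note: channel opened by potassium depolarization with thallium stimulus after 20 min compound exposure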
Cl transport mod = KCC2 (human) Cl- transport modulation; Q9H2X9; KCC2 cells, thallium flux FluoZin-2 fluorescence; B-score of Tl+ flux slope (higher = more flux/activation; lower = inhibition) at 10 µM; actives 2.2% (n = 190,000);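 active = thallium flux slope and its plate-corrected score both differing from the plate sample mean at a set confidence after two filtering rounds, in either direction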;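 note: slope of fluorescence scaled to starting intensity during 10 to 20 s after thallium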
Mot1-301 SUMO = blocks SUMOylation pathway, rescuing yeast Mot1-301 growth; S. cerevisiae Mot1-301 growth rescue, ATP luminescence, 38.5C; percent above DMSO median, 100 means doubled; growth rescue, % at 18.8 µM; actives 1% (n = 320,000); AID 2716;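 active = every valid replicate shows activation above 250% relative to neutral control wells; inactive = the rest, any valid replicate at or below 250%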;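 note: OY570 slx delta 5 strain wells were the positive control but not used for scaling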
KCC2 secondary = KCC2 (human) modulation, secondary assay; shares compounds with Cl transport mod; HEK293-KCC2, thallium flux, FluoZin2 fluorescence; active compounds read high; normalised thallium flux (F/F0 slope) at 10 µM; actives 15% (n = 3,700); AID 1713;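 active = thallium flux slope above the same plate's solvent-only control mean plus 3 SD; inconclusive = the two replicate wells disagree; inactive = no significant difference from solvent-only control wells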
KCC2 bumet counter = thallium flux persisting under bumetanide in KCC2 cells, counter-screen secondary assay | actives 49% (n = 3,700) | AID 1714 | shares compounds with Cl transport mod | normalized thallium flux at 10 µM | HEK293-KCC2 + bumetanide/ouabain, thallium flux FluoZin2; active compounds read high;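 active = thallium entry rate above the same plate's blocked-transporter control wells by more than 3 SD; inconclusive = the two repeat wells disagree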;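 note: raw slope of fluorescence over initial fluorescence between 10 and 20 s after thallium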
KCC2 secondary2 = KCC2 (human) modulation, second secondary assay; actives 23% (n = 3,700); AID 1715; shares compounds with Cl transport mod; normalized thallium flux at 10 µM; HEK293-KCC2, thallium flux FluoZin2 fluorescence; actives lie on both sides; F/F0 rise rate, 10–20 s post-thallium;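 active = thallium flux slope more than 3 SD above or below the plate's solvent-only control mean, mostly below; inconclusive = the two repeat wells disagreed; inactive = no significant shift from solvent-only controls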;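 note: raw slope with 0.1% DMSO as baseline and bumetanide as block control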
HEK293 Tl flux = parental HEK flux effect, counter-screen; thallium flux rate (normalised fluorescence) at 10 µM; actives 46% (n = 3,700); AID 1716; shares compounds with Cl transport mod; HEK293 parental cells, thallium flux FluoZin2, ouabain; baseline-ratio fluorescence slope, 10–20 s after thallium;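 active = thallium flux rate significantly above the same plate's solvent-only control wells, beyond their mean plus 3 SD; inconclusive = the two replicate wells gave conflicting results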
KCC2 retest ouab = confirmation of human KCC2 modulators with ouabain; shares compounds with Cl transport mod; HEK293-KCC2, thallium flux FluoZin2 fluorescence; bidirectional: low = inhibitor, high = activator; raw Tl+ flux slope (below DMSO = inhibition, above = activation) at 10 µM; actives 48% (n = 3,700);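 active = thallium flux slope beyond 3 SD from same-plate DMSO control mean in most replicates, usually higher, sometimes lower; inconclusive = repeat tests gave conflicting results; inactive = no significant difference from controls in most replicates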;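 note: slope of initial-normalized fluorescence between seconds 10 and 20 after thallium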
HEK293 Tl flux2 = counter-screen for KCC2 modulators: effect in parental HEK293 cells; shares compounds with Cl transport mod; thallium flux FluoZin-2 fluorescence slope; thallium flux slope at 10 µM; actives 33% (n = 3,700); AID 1718;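 active = thallium flux slope above the same plate's solvent-control mean plus 3 SD in both duplicate wells; inconclusive = duplicate wells that disagreed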;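 note: run without ouabain in cells lacking the KCC2 cotransporter; slope of fluorescence scaled to its starting value between 10 and 20 s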
* marks the source's active call; other numbers are inactive results. Rows were chosen to be rich in hits. Some 4.2% of all compounds tested hit in one or more screens of this group.

How did CSc1ccc(CN2CCC(n3nccc3NC(=O)C3CCOC3)CC2)cc1 (configuration not stated) do in these assays?
hERG rescue: -11.9; AI-2 QS modul: 17.3; KCNQ1 act: inactive; KCNQ1 inh: inactive; Mot1-301 SUMO: 10.3

What do the screens show for `Cc1ccc(C)c(N2CCN(C(=O)CCCn3c(=S)[nH]c4cc5c(cc4c3=O)OCO5)CC2)c1`?
hERG rescue: -11.6; AI-2 QS modul: 46.6; KCNQ1 act: inactive; KCNQ1 inh: inactive; Cl transport mod: 3.38*; Mot1-301 SUMO: 60.2; KCC2 secondary: 0.0058; KCC2 bumet counter: 0.0158*; KCC2 secondary2: 0.0305; HEK293 Tl flux: 0.0101*; KCC2 retest ouab: inconclusive; HEK293 Tl flux2: 0.0118

Results for CCn1c(NC(=O)c2ccc(F)cc2)c2ccccc2nc1=O ?
hERG rescue: -3.0; AI-2 QS modul: 10.6; KCNQ1 act: inactive; KCNQ1 inh: inactive; Cl transport mod: -0.87

How did O=C(Nc1ccc(OC(F)(F)F)cc1)c1[nH]ncc1[N+](=O)[O-] do in these assays?
hERG rescue: -4.1; AI-2 QS modul: -2.6; KCNQ1 act: inactive; KCNQ1 inh: inactive; Cl transport mod: 13*; Mot1-301 SUMO: 12.6; KCC2 secondary: 0.00809; KCC2 bumet counter: 0.0204*; KCC2 secondary2: 0.0328; HEK293 Tl flux: 0.0221*; KCC2 retest ouab: inconclusive; HEK293 Tl flux2: 0.0157*

What do the screens show for `COc1nc(OCCNC(C)=O)nc(N(C)C)n1`?
hERG rescue: -13.3; AI-2 QS modul: 15.4; KCNQ1 act: inactive; KCNQ1 inh: inactive; Cl transport mod: -0.0313; Mot1-301 SUMO: 1.4; KCC2 secondary: 0.00869; KCC2 bumet counter: 0.00613; KCC2 secondary2: 0.0295; HEK293 Tl flux: 0.00639; KCC2 retest ouab: 0.0215; HEK293 Tl flux2: 0.00926

Results for Cc1cccc(OCC(=O)N/N=C/CC(C)c2ccccc2)c1C (configuration not stated) ?
hERG rescue: -5.0; AI-2 QS modul: 14.7; KCNQ1 act: inactive; KCNQ1 inh: inactive; Cl transport mod: -4.47*; KCC2 secondary: 0.0089; KCC2 bumet counter: 0.00535; KCC2 secondary2: 0.0309; HEK293 Tl flux: 0.00737; KCC2 retest ouab: inconclusive; HEK293 Tl flux2: 0.0112

Results for CCOC(=O)c1cnc(SC)nc1Oc1cccc(NS(=O)(=O)c2ccc(F)cc2)c1 ?
hERG rescue: -16.9; AI-2 QS modul: 14.7; KCNQ1 act: inactive; KCNQ1 inh: inactive; Mot1-301 SUMO: -3.1

What do the screens show for `CCC(NC(=O)c1cncc(Br)c1)c1ccccc1` (configuration not stated)?
hERG rescue: -8.6; AI-2 QS modul: 15.0; KCNQ1 act: inactive; KCNQ1 inh: inactive; Mot1-301 SUMO: -3.1

Results for CC(=O)C1=C(O)C(=O)N(c2ccc(Br)cc2)C1c1ccccc1[N+](=O)[O-] (configuration not stated) ?
hERG rescue: -7.0; AI-2 QS modul: 24.1; KCNQ1 act: inactive; KCNQ1 inh: inactive; Mot1-301 SUMO: 0.0

How did COc1cccc(-c2nnc(NC(=O)c3ccc4ncsc4c3)o2)c1 do in these assays?
hERG rescue: -21.6; AI-2 QS modul: -49.1; KCNQ1 act: inactive; KCNQ1 inh: inactive; Cl transport mod: 8.84*; Mot1-301 SUMO: -3.9; KCC2 secondary: 0.0131*; KCC2 bumet counter: 0.0383*; KCC2 secondary2: 0.0324; HEK293 Tl flux: 0.0166*; KCC2 retest ouab: 0.0332*; HEK293 Tl flux2: inconclusive

Results for CC1CCCCN1C(=O)CSc1ccc(-c2ccc(F)cc2)nn1 (configuration not stated) ?
hERG rescue: -9.9; AI-2 QS modul: 36.7; KCNQ1 act: inactive; KCNQ1 inh: inactive; Mot1-301 SUMO: -2.5; KCC2 secondary: 0.0104; KCC2 bumet counter: 0.00636; KCC2 secondary2: 0.0282*; HEK293 Tl flux: 0.00436; KCC2 retest ouab: 0.017*; HEK293 Tl flux2: 0.0112

What do the screens show for `O=S(=O)(Nc1c(S(=O)(=O)c2ccccc2)c2nc3ccccc3nc2n1C1CCCCC1)c1ccccc1`?
hERG rescue: -16.9; AI-2 QS modul: 33.7; KCNQ1 act: inactive; KCNQ1 inh: inactive; Cl transport mod: -4.33*; Mot1-301 SUMO: -21.0; KCC2 secondary: 0.00829; KCC2 bumet counter: 0.00604; KCC2 secondary2: 0.0341; HEK293 Tl flux: 0.00386; KCC2 retest ouab: inconclusive; HEK293 Tl flux2: 0.0116

Results for COc1ccccc1NC(=O)CSc1nc(N)c(C#N)cc1C#N ?
hERG rescue: -11.8; AI-2 QS modul: 11.2; KCNQ1 act: inactive; KCNQ1 inh: inactive; Cl transport mod: 1.73; Mot1-301 SUMO: -4.3

How did COc1ccc(CCC(=O)NCC23CC4CC(CC(C4)C2)C3)cc1 do in these assays?
hERG rescue: -10.2; AI-2 QS modul: 54.1; KCNQ1 act: inactive; KCNQ1 inh: inactive; Mot1-301 SUMO: -5.8

What do the screens show for `COCc1cc(C)nc(OCC(=O)N/N=C/c2ccc(-c3cc([N+](=O)[O-])ccc3Cl)o2)c1C#N`?
hERG rescue: -7.8; AI-2 QS modul: 20.5; KCNQ1 act: inactive; KCNQ1 inh: inactive; Cl transport mod: 6.77*; Mot1-301 SUMO: 313.1; KCC2 secondary: 0.00717; KCC2 bumet counter: 0.0155*; KCC2 secondary2: 0.0354; HEK293 Tl flux: 0.0238*; KCC2 retest ouab: 0.0274*; HEK293 Tl flux2: 0.021*

Results for CC1(c2cccs2)CC(c2cccs2)=C(C#N)C(=O)N1 (configuration not stated) ?
hERG rescue: -8.1; AI-2 QS modul: 2.2; KCNQ1 act: inactive; KCNQ1 inh: inactive; Cl transport mod: 5.19*; Mot1-301 SUMO: -9.2; KCC2 secondary: 0.00649; KCC2 bumet counter: 0.00452; KCC2 secondary2: 0.0276; HEK293 Tl flux: 0.00595*; KCC2 retest ouab: 0.0181; HEK293 Tl flux2: 0.00928

What do the screens show for `C/C=C/C(=O)OCC(=O)Nc1cc(-c2cc(C)c(C)cc2C)nn1-c1ccccc1`?
hERG rescue: -3.2; AI-2 QS modul: 15.7; KCNQ1 act: inactive; KCNQ1 inh: inactive; Cl transport mod: 0.0228; Mot1-301 SUMO: 77.2
